Only some compounds are listed: those with a hit (about 1.8% of all), similar ones and a draw of the others.
eIF4E-4G inh – blocks eIF4E binding to eIF4G. P63073+Q04637. TR-FRET eIF4E-eIF4GI(517-606) binding, 2 h. inhibition, % at 21.7 µM. 220,000 compounds, 0.37% hits. AID 782;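 active = inhibition above about 30%, limit read from the data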;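 note: 0% = full FRET control wells and 100% = background wells lacking eIF4GI fragment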
MLLE-PAM2 inh – blocks PAM2 peptide binding to the PABP1 MLLE domain | AID 588489 | inhibition, % at 20 µM | P11940 | GST-MLLE / FITC-PAM2 fluorescence polarization | 360,000 compounds, 0.36% hits; in the data active = inhibition above about 35%, passing the limit was not always enough;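 note: plate controls were DMSO wells with GST-MLLE for no effect and wells lacking GST-MLLE protein for full effect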
SUMO HTRF inh – SUMOylation inhibition | P63279 | HTRF SUMOylation assay, SAE1/SAE2 + UBC9, in vitro | inhibition, % at 35 µM | 290,000 compounds, 0.36% hits; in the data active = inhibition above about 50%, passing the limit was not always enough
PABP polyA inh – PABP-poly(A) binding inhibition; calls only at 35 µM; PABP-poly(A) RNA binding, fluorescence polarization; 290,000 compounds, 1% hits;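 note: calls also rest on retests at 20 µM and on dose response follow-up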
eIF4H inh – inhibitors of RNA binding by human eIF4H. Q15056. eIF4H fluorescence polarization binding assay. inhibition, % at 35 µM. 290,000 compounds, 0.94% hits. AID 2012;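 note: calls also rest on retests at 20 µM and on dose response follow-up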
HCV core dimer – blocks dimerization of HCV core protein; TR-FRET GST/Flag-core106 dimerization, 1536-well; inhibition, % at 5 µM; 300,000 compounds, 0.33% hits;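 active = inhibition above the mean of all tested compounds plus 3 SD, set per screening campaign, cut at about 45% in these data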
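test system = GST/Flag-tagged HCV core106 proteins | probe or stimulus = Eu donor and XL665 acceptor anti-tag antibodies | times = compound-protein-antibody incubation 4 h at 22.5 °C | signal = TR-FRET, excitation 340 nm, emission 617 and 671 nm | measure = percent inhibition of core106 dimerization signal | controls = wells lacking GST-core106 and wells with excess unlabelled core106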
* = called active by the depositor; i = inactive; ? = inconclusive; · = no result shown; + = active, no number; [ ] = another dose, or the depositor's remark. Unless noted, the rule behind the calls is not given here.

SMILES	eIF4E-4G inh	MLLE-PAM2 inh	SUMO HTRF inh	PABP polyA inh	eIF4H inh	HCV core dimer
S=C(NCCc1ccccc1)N1Cc2ccccc2-n2nncc2C1	·	-118	·	·	·	·
CCOC(=O)c1c(N)n(CCN2CCCCC2)c2nc3ccccc3nc12	-2	-12	18	+	94*	8
C=C1C(=O)O[C@@H]2C[C@@H](C)[C@H]3C=CC(=O)[C@]3(O)C[C@@H]12	-2	-16	-3	i	26	47*
CC12CCC(O)CC1CCC1C2CCC2(C)C(C(=O)CO)CCC12 (configuration not stated)	·	9	·	·	·	·
CN(C)[C@@H]1C(=O)C(C(N)=O)=C(O)[C@@]2(O)C(=O)C3=C(O)c4c(O)cccc4[C@@](C)(O)[C@H]3C[C@@H]12	·	·	·	·	·	52*
CN1C(=O)NC(=O)/C(=C/c2ccc([N+](=O)[O-])s2)C1=O	1	23	46	+	64*	-4
Cc1cc(/C=C2/C(=O)NC(=O)N(C)C2=O)c(C)n1-c1ccccc1	2	-12	16	+	69	-1
Cc1cccn2c(NCC3CCCO3)c(C(C)C)nc12 (configuration not stated)	-13	24	12	i	-2	-3
O=c1[nH]c(=S)[nH]c(O)c1N=Nc1ccc2c(c1)OCCO2	1	-62	9	?	?	-7
COP(=S)(OC)Oc1ccc(Sc2ccc(OP(=S)(OC)OC)cc2)cc1	·	36*	·	·	·	·
CN(C)[C@@H]1C(=O)C(C(N)=O)=C(O)[C@@]2(O)C(=O)C3=C(O)c4c(O)cccc4[C@@](C)(O)C3[C@H](O)C12 (some centres not stated)	·	26	·	·	·	-6
COc1ccc(C=C2C(=O)NC(=S)NC2=O)cc1	·	19	·	·	·	·
CCOP(=O)(Cc1cc(C(C)=O)c(C)o1)OCC	2	40*	5	i	47	0
CC1=CC(=O)NP(=O)(Oc2ccc3ccccc3c2)N1 (configuration not stated)	81*	11	18	i	-7	0
Cn1ncnc2c(=O)n(C)c(=O)nc1-2	·	-2	102*	i	-4	29
CC1CN1P(=O)(Oc1ccc2ccccc2c1)N1CC1C (configuration not stated)	·	-13	·	·	·	·
CN1OC[C@@H]2CN[C@H](c3ccc(Br)cc3)C[C@@H]21	·	5	·	·	·	·
CC1(C)CC(=O)CC(C)(C)N1O	·	11	·	·	·	·
CN(C)P(=NC(=S)c1cccn1C)(N(C)C)N(C)C	1	37*	-5	i	5	2
Cc1ccc(/C=C2/C(=O)NC(=O)N(C)C2=O)cc1	1	15	1	+	?	5
Cc1cc(/C=C2\C(=O)NC(=O)N(c3ccc(Cl)cc3)C2=O)c(C)n1C	3	-25	0	i	55	6
O=C(O)c1c[nH]c2ccc(S(=O)(=O)N(CCCl)CCCl)cc12	-3	-12	-6	i	5	0
CCOC(=O)CNC(=O)CSP(=S)(OCC)OCC	0	29	-11	i	2	1
